Assay results from ChEMBL document CHEMBL1641459, “Virtual screening and synthesis of quinazolines as novel JAK2 inhibitors” (Bioorg Med Chem, 2011).
The source made the active and inactive calls. No cut-off for these calls is given here.

What was measured:
HeLa = test: Cytotoxicity against human HeLa cells after 48 hrs by MTT assay; type: functional, cell-based
[1] = target: Tyrosine-protein kinase JAK2 (Homo sapiens) (UniProt O60674); test: Inhibition of recombinant JAK2 at 20 uM
SK-OV-3 = test: Cytotoxicity against human SKOV3 cells after 48 hrs by MTT assay; type: functional, cell-based; conditions: SK-OV-3, 48 h
HT-29 [2] = test: Cytotoxicity against human HT-29 cells after 48 hrs by MTT assay; type: functional, cell-based; conditions: HT-29, 48 h
[3] = target: Tyrosine-protein kinase JAK2 (Homo sapiens) (UniProt O60674); test: Inhibition of IL-6-induced JAK2 phosphorylation in human HT-29 cells at 10 to 20 uM by Western blotting; type: cell-based
In short: (§1)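 HT-29 cells treated with IL-6 for 0.5 h, then compound (10, 20 µM or 50, 100 µM); lysed in ice-cold Hepes/Triton X-100 buffer with protease/phosphatase inhibitors, 30–40 µg protein immunoblotted for JAK2 and p-JAK2, ECL detection, GAPDH control; densitometry as % of control, three independent experiments.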

[4] = target: Tyrosine-protein kinase JAK2 (Homo sapiens) (UniProt O60674); test: Inhibition of IL-6-induced JAK2 phosphorylation in human HT-29 cells at 50 to 100 uM by Western blotting; type: cell-based; in short: as §1
HT-29 [5] = test: Cytotoxicity against human HT-29 cells upto 25 uM after 48 hrs by MTT assay; type: functional, cell-based
In short: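 MTT assay: cells seeded at 1 × 10⁵ cells/mL in RPMI-1640 with 10% FBS, compounds added after 24 h at various concentrations and exposed 48 h; MTT (5 mg/mL stock in PBS) added for 4 h, formazan dissolved in DMSO, absorbance read at 540 nm. Cells cultured in RPMI-1640, 10% FBS, 37 °C, 5% CO₂.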

HT-29 [6] = test: Induction of cell cycle arrest in human HT-29 cells assessed as increase accumulation at G2/M phase at 10 to 30 uM after 48 hrs by flow cytometry; type: functional, cell-based
In short: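 HT-29 cells at 70–80% confluence treated at 10, 20 and 30 µM for 48 h, ethanol-fixed (70%, 1 h on ice), propidium iodide stained with RNase A, DNA content analysed by flow cytometry; three independent experiments, Student's t-test versus untreated control.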

[7] = target: Tyrosine-protein kinase JAK2 (Mus musculus) (UniProt Q62120); test: Inhibition of IL-6-induced JAK2 phosphorylation in mouse embryonic stem cells at 20 uM by Western blotting; type: cell-based
In short: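 Mouse embryonic stem cells pretreated with IL-6, then exposed to compound; p-JAK2 level assessed by Western blotting.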

[8] = target: Tyrosine-protein kinase JAK2 (Homo sapiens) (UniProt O60674); test: Inhibition of IL-6-induced JAK2 phosphorylation in human HT-29 cells by Western blotting; type: cell-based; in short: as §1
[9] = target: Tyrosine-protein kinase JAK2 (Homo sapiens) (UniProt O60674); test: Inhibition of human JAK2-mediated IL6-induced Stat3-STAT3-dependent luciferase activity in human HT-29 cells at 5 to 20 uM by Western blotting; type: cell-based; conditions: in the assay text read “by luciferase reporter gene assay” for “by Western blotting”
In short: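 HT-29 cells co-transfected with pSTAT3-Luc and phRL-TK; after 24 h serum-starved overnight, treated 1 h with compound at varying concentrations and stimulated with IL-6 (20 ng/mL); dual luciferase readout normalised to Renilla; three independent experiments, Student's t-test.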

HT-29 [10] = test: Induction of cell cycle arrest in human HT-29 cells assessed as increase accumulation at G2/M phase at 5 to 20 uM after 24 hrs by flow cytometry; type: functional, cell-based
In short: (§2)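 HT-29 cells grown to 70–80% confluence, treated at 5, 10 and 20 µM for 24 h, fixed in 70% ethanol 1 h on ice, stained with propidium iodide (50 µg/mL) plus RNase A for 30 min in the dark at room temperature, DNA content by flow cytometry; means of three independent experiments, Student's t-test.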

HT-29 [11] = test: Induction of cell cycle arrest in human HT-29 cells assessed as decrease in accumulation at G1 phase at 5 to 20 uM after 24 hrs by flow cytometry; type: functional, cell-based; in short: as §2

Sequence of Tyrosine-protein kinase JAK2 (Homo sapiens) (O60674 whole entry): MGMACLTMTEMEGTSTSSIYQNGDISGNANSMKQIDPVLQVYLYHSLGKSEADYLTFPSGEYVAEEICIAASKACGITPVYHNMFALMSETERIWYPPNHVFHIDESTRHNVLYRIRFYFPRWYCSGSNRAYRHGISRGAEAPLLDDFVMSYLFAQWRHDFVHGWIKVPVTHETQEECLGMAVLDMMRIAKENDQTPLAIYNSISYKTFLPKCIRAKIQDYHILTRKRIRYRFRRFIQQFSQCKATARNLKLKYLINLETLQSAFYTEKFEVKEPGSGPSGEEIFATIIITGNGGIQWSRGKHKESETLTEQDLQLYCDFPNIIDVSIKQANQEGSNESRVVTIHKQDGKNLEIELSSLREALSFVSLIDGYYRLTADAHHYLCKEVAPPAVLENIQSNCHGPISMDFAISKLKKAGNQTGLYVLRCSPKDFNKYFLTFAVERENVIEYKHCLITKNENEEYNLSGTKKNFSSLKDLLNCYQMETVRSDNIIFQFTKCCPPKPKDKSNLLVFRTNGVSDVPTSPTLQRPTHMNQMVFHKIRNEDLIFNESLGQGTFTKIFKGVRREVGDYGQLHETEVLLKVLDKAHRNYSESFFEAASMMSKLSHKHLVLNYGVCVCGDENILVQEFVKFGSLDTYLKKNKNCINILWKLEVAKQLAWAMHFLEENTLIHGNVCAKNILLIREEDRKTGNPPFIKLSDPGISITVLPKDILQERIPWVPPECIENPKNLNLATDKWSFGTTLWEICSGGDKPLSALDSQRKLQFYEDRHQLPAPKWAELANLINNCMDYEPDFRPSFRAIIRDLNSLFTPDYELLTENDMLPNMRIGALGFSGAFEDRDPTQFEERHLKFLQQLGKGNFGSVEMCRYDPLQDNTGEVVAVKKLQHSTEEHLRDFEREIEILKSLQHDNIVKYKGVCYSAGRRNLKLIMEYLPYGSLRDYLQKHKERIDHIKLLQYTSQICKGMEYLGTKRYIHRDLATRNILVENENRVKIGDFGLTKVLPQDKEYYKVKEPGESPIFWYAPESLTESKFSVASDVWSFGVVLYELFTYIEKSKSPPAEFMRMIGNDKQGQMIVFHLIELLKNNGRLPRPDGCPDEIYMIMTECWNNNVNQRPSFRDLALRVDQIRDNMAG
Sequence of Tyrosine-protein kinase JAK2 (Mus musculus) (Q62120 whole entry): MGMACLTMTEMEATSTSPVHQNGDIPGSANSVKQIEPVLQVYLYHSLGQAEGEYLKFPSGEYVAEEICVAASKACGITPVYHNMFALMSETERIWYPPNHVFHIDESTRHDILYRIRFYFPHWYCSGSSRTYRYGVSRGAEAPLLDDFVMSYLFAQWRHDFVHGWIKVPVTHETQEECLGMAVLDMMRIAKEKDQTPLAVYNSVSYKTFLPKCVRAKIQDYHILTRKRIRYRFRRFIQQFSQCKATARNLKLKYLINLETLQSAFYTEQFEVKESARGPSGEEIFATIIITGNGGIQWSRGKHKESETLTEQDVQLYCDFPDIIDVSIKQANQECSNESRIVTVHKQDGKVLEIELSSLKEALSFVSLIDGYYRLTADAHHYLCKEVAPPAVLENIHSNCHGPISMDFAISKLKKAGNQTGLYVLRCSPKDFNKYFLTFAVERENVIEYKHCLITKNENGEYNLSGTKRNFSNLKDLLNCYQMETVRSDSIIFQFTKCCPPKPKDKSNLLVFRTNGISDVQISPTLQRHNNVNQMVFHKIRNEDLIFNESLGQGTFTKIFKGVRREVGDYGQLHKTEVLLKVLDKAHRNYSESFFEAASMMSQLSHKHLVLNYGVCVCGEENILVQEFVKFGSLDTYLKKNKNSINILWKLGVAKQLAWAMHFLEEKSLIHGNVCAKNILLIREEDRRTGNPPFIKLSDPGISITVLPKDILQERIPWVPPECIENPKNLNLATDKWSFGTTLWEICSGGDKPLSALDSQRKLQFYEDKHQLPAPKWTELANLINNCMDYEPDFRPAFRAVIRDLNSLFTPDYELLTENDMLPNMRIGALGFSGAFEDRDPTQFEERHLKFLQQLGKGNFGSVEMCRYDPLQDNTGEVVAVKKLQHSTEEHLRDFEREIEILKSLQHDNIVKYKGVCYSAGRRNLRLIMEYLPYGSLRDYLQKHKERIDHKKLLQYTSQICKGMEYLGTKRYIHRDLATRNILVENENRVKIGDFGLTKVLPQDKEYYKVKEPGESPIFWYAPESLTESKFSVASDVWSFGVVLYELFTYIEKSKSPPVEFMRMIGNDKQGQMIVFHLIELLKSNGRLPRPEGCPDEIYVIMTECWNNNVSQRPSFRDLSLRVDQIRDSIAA

Compound | IC50 (HeLa) | inhibition [1] | IC50 (SK-OV-3) | IC50 (HT-29 [2]) | also measured
COc1ccc(CCNc2ncnc3cc(OC)c(OC)cc23)cc1OC | > 100 µM | 25.3% | > 100 µM | > 100 µM | 
N#C/C(=C\c1ccc(O)c(O)c1)C(=O)NCc1ccccc1 | > 100 µM | 55.1% |  | 78.5 µM | inhibition [3]: inactive; inhibition [4]: Active; Activity (HT-29 [5]): inactive; Activity (HT-29 [6]): Active
COc1cc2ncnc(NN3CCOCC3)c2cc1OC | > 100 µM | 44.4% | > 100 µM | > 100 µM | inhibition [7]: Active
COc1ccc(Nc2ncnc3cc(OC)c(OC)cc23)cc1 |  |  | > 100 µM |  | 
COc1cc2ncnc(Nc3ccc(C)cc3)c2cc1OC | 99.5 µM | 18.4% | 91.9 µM | 57.9 µM | 
COc1cc2ncnc(Nc3cccc4ccccc34)c2cc1OC | 8.02 µM | 43% | 16.7 µM | 7.65 µM | inhibition [8]: Dose-dependent effect; inhibition [9]: Active; Activity (HT-29 [10]): Active; Activity (HT-29 [11]): Active
COc1cc2ncnc(Nc3ccccc3C)c2cc1OC | > 100 µM | 10.6% | > 100 µM | > 100 µM | 
COc1cc2ncnc(NCCN3CCOCC3)c2cc1OC | > 100 µM | 29.5% | > 100 µM | > 100 µM | 
COc1cc2ncnc(Nc3ccc(O)cc3)c2cc1OC | 51.5 µM | 33.1% | 74.6 µM | 93 µM | 
COc1cccc(Nc2ncnc3cc(OC)c(OC)cc23)c1 | > 100 µM | 29.4% | > 100 µM | > 100 µM | 
COc1cc2ncnc(Nc3ccc(Br)cc3)c2cc1OC |  | 29.3% | > 100 µM | > 100 µM | 
COCCNc1ncnc2cc(OC)c(OC)cc12 | > 100 µM | 38% | > 100 µM | > 100 µM | 
COc1cc2ncnc(Nc3cccc(O)c3)c2cc1OC | 43.9 µM | 23.8% | 37.5 µM | 59.7 µM | 
COc1cc2ncnc(Nc3nc4c(Cl)cccc4s3)c2cc1OC | > 100 µM | 14.4% | > 100 µM | > 100 µM | 
